Published values from different studies.
Target: Serine/threonine-protein kinase/endoribonuclease IRE1 (ERN1, Homo sapiens, UniProt O75460)

Compound	read-out	mode	technique	cell line	concentration	endpoint	result
CCCCNc1ncc2c(-c3ccc(F)cc3)nn(C[C@H]3CC[C@H](N)CC3)c2n1	target engagement in cells	inhibitor	chemoproteomics	–	20 mM	inhibition	-1.9%
Cc1cnc(NC2CCOCC2)nc1-n1cnc(C(=O)NC(CN)c2cc(F)cc(Cl)c2)c1 (stereo not shown)	enzyme activity	inhibitor	radiometric	–	1 µM	remaining activity	99%
Cc1ccc(C(=O)NCc2ccsc2)cc1C#Cc1cn(C(C)C)c2ncnc(N)c12	enzyme activity	inhibitor	–	–	1 µM	activity vs control	100%
CN(c1ccnc(CNc2nc(Nc3ccc4c(c3)CC(=O)N4)ncc2C(F)(F)F)n1)S(C)(=O)=O	cell-free assay	–	competition with immobilised ligand	–	1 µM	remaining binding	49%
COc1cc(Cl)c(C(=O)N[C@@H](CN[C@H]2CC[C@@H](N)CC2)Cc2ccc(C#N)cc2)cc1-c1ccc(CN[C@H](C)c2ccc(C)cc2)o1	enzyme activity	inhibitor	–	–	1 µM	remaining activity	93%
Nc1ncnc2occ(-c3ccc(NC(=O)Nc4cc(C(F)(F)F)ccc4F)cc3)c12	cell-free assay	inhibitor	–	–	20 µM	remaining signal	16%
CN([C@@H]1CCc2c(CC(=O)O)c3ccccc3n2C1)S(=O)(=O)c1ccc(F)cc1	cell-free assay	–	competition with immobilised ligand	–	1 µM	remaining binding	94%
CCN1CCN(Cc2ccc(NC(=O)c3ccc(C)c(Oc4ccnc5[nH]ccc45)c3)cc2C(F)(F)F)CC1	target engagement in cells	inhibitor	chemoproteomics	Huh-7	10 µM	inhibition	-12.6%
Cc1ccc(C(=O)Nc2ccc(CN3CCN(C)CC3)c(C(F)(F)F)c2)cc1C#Cc1cnc2cccnn12	enzyme activity	inhibitor	–	–	23.5 nM	remaining activity	81%
O=C(Nc1cnn(-c2csc(C(=O)NC3COC3)c2)c1)Nc1ccccc1Cl	enzyme activity	inhibitor	–	–	5 µM	remaining activity	94.3%
COc1cccc2c(NCc3ccccc3)nc(-n3c(N)nc4ccccc43)nc12	target engagement in cells	inhibitor	chemoproteomics	–	20 mM	inhibition	-6.5%
Cc1cc(NC(=O)c2cccc3cc(-c4cccc5[nH]nc(N)c45)ccc23)ccc1F	enzyme activity	inhibitor	–	–	0.1 µM	activity vs control	87%
Cc1ccc(NC(=O)c2ccc(C)c(C(F)(F)F)c2)cc1C#Cc1nn(C2CCC(O)CC2)c2ncnc(N)c12 (stereo not shown)	cell-free assay	–	–	–	10 µM	remaining signal	94%
Cc1sc(C(=O)NC2COC2)cc1-n1cc(NC(=O)Nc2c(F)cccc2Cl)cn1	enzyme activity	inhibitor	–	–	10 µM	remaining activity	94.1%
O=S(=O)(NC1CCC(c2cc(F)ccc2F)(S(=O)(=O)c2ccc(Cl)cc2)CC1)C(F)(F)F (stereo not shown)	cell-free assay	–	competition with immobilised ligand	–	1 µM	remaining binding	100%
CN1CC(Oc2cnc(C#N)cc2-c2ccn3nc(NC(=O)C4CC4)cc3c2)C1	enzyme activity	inhibitor	–	–	1 µM	inhibition	4%
